We go through four molecules from ChEMBL document CHEMBL5674881, “The therapeutic properties of resminostat for hepatocellular carcinoma” (2018).

Molecules are shown by their SMILES. Calls of active or inactive are those of the source. The calls are words filed in the database; no cut-off is given here.

The test system of assay [1] is Hep 3B2. The assay can be described thus: Anti-proliferative activity against human Hep3B cells assessed as reduction in cell viability at7 nM incubated for 24 hrs by Fluoro Fire-Blue ProViaTox assay. Type of assay: functional, cell-based. As to conditions: dose 7.0 nM.
Assay [2] has as its system Hep 3B2. The assay can be described thus: Anti-proliferative activity against human Hep3B cells assessed as reduction in cell viability at 20 uM incubated for 24 hrs by Fluoro Fire-Blue ProViaTox assay. In kind it is functional, cell-based.
Assay [3] concerns Hep 3B2. The assay can be described thus: Anti-proliferative activity against human Hep3B cells assessed as reduction in cell viability at 50 nM measured after 24 hrs by Fluoro Fire-Blue ProViaTox assay. In kind it is functional, cell-based.
For assay [4], the system named is Hep 3B2. The assay is described as follows: Antiinflammatory activity against human Hep3B cells assessed as reduction in p65 RNA expression level at 50 nM incubated for 24 hrs in presence of SGBS CM by qRT-PCR analysis. In kind it is functional, cell-based. The method, boiled down: (§1)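 Hep3B treated 24 h with 17-AAG 50 nM, alone, with 30% SGBS conditioned medium, or with resminostat 80 nM. p65 RNA measured by RT-PCR. Nuclear p65 protein measured by transcription-factor ELISA: nuclear extract bound to NFκB consensus-duplex plate for 1 h at room temperature, then anti-p65 and HRP secondary antibodies, then chemiluminescence read. n = 3.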
(In general: Real-time PCR tracks product formation cycle by cycle.)

Assay [5] deals with Hep 3B2. The assay can be described thus: Antiinflammatory activity against human Hep3B cells assessed as reduction in resminostat-induced p65 RNA expression level at 50 nM incubated for 24 hrs by qRT-PCR analysis relative to control. Type of assay: functional. Also on record: scale not given: the % may be the effect or the level left. The gist of the method: as §1
Assay [6] relates to Hep 3B2. The assay is described as follows: Antiinflammatory activity against human Hep3B cells assessed as reduction in nuclear protein expression level of p65 […] at 50 nM incubated for 24 hrs in presence of SGBS CM by […] analysis. In kind it is functional, cell-based. The method, boiled down:
as §1

The test system of assay [7] is Hep 3B2. The assay can be described thus: Antiinflammatory activity against human Hep3B cells assessed as reduction in nuclear protein expression level of p65 […] at 50 nM incubated for 24 hrs by […] analysis. Type of assay: functional, cell-based. The method, boiled down:
as §1

Assay [8] concerns Hep 3B2. The assay is described as follows: Downregulation of HDAC1 expression in human Hep3B cells at 50 nM incubated for 24 hrs by qRT-PCR analysis. In kind it is functional, cell-based.
Assay [9] deals with Hep 3B2. The assay can be described thus: Downregulation of HDAC2 expression in human Hep3B cells at 50 nM incubated for 24 hrs by qRT-PCR analysis. Type of assay: functional, cell-based.
Assay [10] concerns Hep 3B2. The assay is described as follows: Anti-proliferative activity against human Hep3B cells assessed as reduction in cell viability at 1 uM incubated for 24 hrs by Fluoro Fire-Blue ProViaTox assay. In kind it is functional, cell-based.

In the case of `CCCc1cc(C)[nH]c(=O)c1CNC(=O)c1cc(-c2ccnc(N3CCN(C)CC3)c2)cc2c1cnn2C(C)C`, the outcome in assay [1] was Active.

As for `Nc1nccc2c1ncn2[C@@H]1C=C(CO)[C@@H](O)[C@H]1O`, the result in [2] was Active.

With `C=CCNC1=C2C[C@@H](C)C[C@H](OC)[C@H](O)[C@@H](C)/C=C(\C)[C@H](OC(N)=O)[C@@H](OC)/C=C\C=C(/C)C(=O)NC(=CC1=O)C2=O` [TANESPIMYCIN], the result in assay [3], in assay [4], in [6], in [7], in assay [8] and in [9] was Active. Further, the Activity in assay [5] is 100%.

Consider `COc1cccc2c1C(=O)c1c(O)c3c(c(O)c1C2=O)C[C@@](O)(C(=O)CO)C[C@@H]3O[C@H]1C[C@H](N)[C@H](O)[C@H](C)O1`, for which the outcome in assay [10] was Active.
